Assay outcomes from PubChem.
Cdc25B inh = inhibitors of Cdc25B phosphatase catalytic domain, primary screen, biochemical, OMFP fluorescence; M-phase inducer phosphatase 2 (Homo sapiens), P30305; recombinant Cdc25B, OMFP fluorescence Ex485/Em525; inhibition, %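 (compounds tested at 10 µM final in the well)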; 65,000 tested, 0.1% active; in the data active means inhibition above about 50%
SF1 activator = activators of human SF-1, primary screen, cell-based, CHO-K1, Gal4-SF-1 LBD, luciferase luminescence; activation, % at 10 µM; 65,000 tested, 1.9% active; AID 522, 2006; CHO-K1 Gal4-SF-1 LBD luciferase reporter; % increase over DMSO SF-1-specific signal; Steroidogenic factor 1 (Homo sapiens), Q13285;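 active means activation above the mean activation of all tested compounds plus 3 SD, cut at about 50% in these data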
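Assay system – CHO-K1 cells with Gal4–hSF-1 LBD chimera plus Gal4-driven luciferase · Quantity – 4,000 cells per well · Times – compound added 1 h post-seeding, 20 h exposure at 37 °C, 5% CO2 · Measured by – luciferase light emission · Benchmarks – DMSO and mock-transfected background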
MKP-1 inh = MKP-1 phosphatase inhibitors, primary screen, biochemical, in vitro | inhibition, %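 (compounds tested at a single concentration somewhere between 10 and 100 µM)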 | 65,000 tested, 0.15% active | AID 374, 2006 | Dual specificity protein phosphatase 1 (Homo sapiens), P28562 | recombinant MKP-1, OMFP hydrolysis fluorescence;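 active means inhibition above about 50%, limit read from the data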;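 further: 0% = DMSO max control wells and 100% = wells with enzyme stopped by NaOH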
Hsp90 inh = tumor Hsp90 inhibitors, primary screen, cell lysate, fluorescence polarization, NCI-N417 lysate | Cy3B-geldanamycin FP displacement | Heat shock protein HSP 90-alpha (Homo sapiens), P07900 | 64,000 tested, 0.35% active | inhibition, % at 30 µM;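 active means inhibition above 50%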;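 further: 0% = tracer plus lysate wells and 100% = tracer alone without lysate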
JNK3 blocker = JNK3 kinase activity inhibitors, primary screen, biochemical, human, purified enzyme; Mitogen-activated protein kinase 10 (Homo sapiens), P53779; HTS; inhibition, % at 8 µM; 60,000 tested, 0.61% active; AID 746, 2007; in the data active means inhibition above about 17%;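 further: 0% = DMSO and 100% = reference inhibitor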
Target sequence (P53779 whole entry, looked up): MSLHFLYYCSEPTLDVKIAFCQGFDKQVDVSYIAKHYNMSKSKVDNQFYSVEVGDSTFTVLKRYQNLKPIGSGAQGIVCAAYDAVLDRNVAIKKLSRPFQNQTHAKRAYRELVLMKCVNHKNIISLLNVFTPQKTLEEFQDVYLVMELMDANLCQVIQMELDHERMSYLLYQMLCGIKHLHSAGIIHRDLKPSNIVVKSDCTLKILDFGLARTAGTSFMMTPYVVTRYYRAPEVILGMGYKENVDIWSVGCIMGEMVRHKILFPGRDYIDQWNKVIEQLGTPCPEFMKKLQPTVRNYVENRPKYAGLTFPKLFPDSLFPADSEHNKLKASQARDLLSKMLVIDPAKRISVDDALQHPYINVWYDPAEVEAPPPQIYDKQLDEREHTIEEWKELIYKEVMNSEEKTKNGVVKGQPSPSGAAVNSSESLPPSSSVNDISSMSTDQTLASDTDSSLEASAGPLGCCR
RORa activator = activators of orphan receptor RORA, primary screen, cell-based, luminescence; AID 560, 2006; CHO-K1 Gal4-RORA LBD luciferase reporter; percent increase over mock-subtracted basal signal; activation, % at 10 µM; 65,000 tested, 1.5% active;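 active means activation above the mean of all tested compounds plus 3 SD, cut at about 49% in these data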;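 further: 0% = DMSO-treated RORA cells and 100% = added signal equal to DMSO minus mock-transfected cells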
* hit, by the source's call; u = inconclusive; x = no result shown. A selection: hits, their analogues and other compounds. The true share with any hit is near 3.4%.

SMILES	Cdc25B inh	SF1 activator	MKP-1 inh	Hsp90 inh	JNK3 blocker	RORa activator
Cc1cc(=O)oc2cc(NC(=O)C3COc4ccccc4O3)ccc12 (configuration not stated)	-3	-3	28	-3	-4	-9
CCOC(=O)N1CCC(NC(=O)c2ccc3c(c2)sc2nc(-c4ccccc4)cn23)CC1	17	22	u	0	13	53*
O=C(c1ccccc1F)N1CCN(Cc2cccc(Cl)c2)CC1	-18	-3	4	-5	4	-2
COc1nc(N(C#N)CC(N)=O)nc(N2CCCC2)n1	14	-4	0	5	4	0
Cc1ccccc1C(=O)/C=C1\NC(=O)CS1	-12	6	-6	-2	-6	-16
Cc1ccc(NC(=O)Nc2ccc(F)cc2)nc1	-3	83*	-4	0	10	25
CCOC(=O)c1cnc(-n2nc(C)cc2C)nc1N(CC)CC	4	-31	-16	5	1	-16
Clc1ccc(Cn2ncc3c(NCc4ccco4)ncnc32)c(Cl)c1	6	62*	-14	-3	1	46
O=C(Nc1ccon1)c1cc2c(s1)CCCC2	-8	38	22	-21	2	42
O=C(Cn1c(=O)sc2ccccc21)Nc1ccc(S(=O)(=O)N2CCCC2)cc1	-5	4	7	1	-12	5
COc1cccc(C(=O)NC2CCN(C(=O)N3CCCCC3)CC2)c1	-17	-8	8	0	3	-10
Cc1ccc(C(=O)Nc2nc3ccc(S(C)(=O)=O)cc3s2)s1	-12	29	2	-1	-2	24
Cc1cc2nn(-c3ccccc3)nc2cc1NC(=O)c1cccs1	-15	38	3	-1	0	95*
Nc1nc(NC(=O)c2cccc(S(=O)(=O)N3CCCCCC3)c2)nc(-c2ccccc2)n1	-10	-1	28	x	x	-19
CCn1c(SCC(=O)Nc2ccc3c(c2)OCCO3)nnc1-c1ccco1	-5	-5	3	-2	-4	-16
COc1ccc(-c2nnc3sc(-c4ccc(Br)o4)nn23)cc1OC	1	2	-6	-4	5	-14
COc1cccc2cc(NC(=O)C3CCCCC3)c(=O)oc12	-6	66*	22	3	4	56*
CCC1(C)Cc2nc3sc(C(=O)O)c(N)c3cc2CO1 (configuration not stated)	-8	18	7	x	x	-5
COc1ccc(CC(=O)Nc2nc(C)cs2)cc1OC	5	-3	0	1	32*	-4
O=c1cc(N2CCC(Cc3ccccc3)CC2)[nH]c(=O)n1C1CCCCC1	11	3	-3	0	-7	-18
Cn1cccc1CNC(=O)Nc1ccc(Cl)cc1	-9	54*	9	-1	-10	16
CCCCSc1nnc(-c2ccccc2N)c(=O)[nH]1	-17	35	-1	-2	-6	58*
CC(C)(C)NS(=O)(=O)c1cccc(S(=O)(=O)c2cccc(S(=O)(=O)NC(C)(C)C)c2)c1	-14	-12	12	-2	0	-14
COc1ccc(-c2cc(C(=O)N3CCCCC3)no2)cc1OC	-12	77*	5	-2	-5	6
CC(=O)NCCn1c(SCc2cc(=O)n3cc(Cl)ccc3n2)nc2ccccc2c1=O	-1	-6	30	-2	-3	-5
SMILES	Cdc25B inh	SF1 activator	MKP-1 inh	Hsp90 inh	JNK3 blocker	RORa activator
CC(=O)OC(C(=O)NC1CCCCC1)c1ccc(C#N)cc1 (configuration not stated)	-14	-15	-18	-2	-3	3
Clc1ccc(-n2ncc3c(NCC4CCCO4)ncnc32)cc1 (configuration not stated)	-10	122*	16	0	4	96*
Brc1ccc(-c2nc(-c3ccccc3)no2)o1	-21	63*	5	0	1	68*
CCCCN1CCc2c([nH]c3c(C)cccc23)C1=O	-14	37	-2	-9	9	28
CN(c1cccc(NC(=O)Nc2cccc(Cl)c2)c1)S(C)(=O)=O	3	48	7	-2	-10	38
COC(=O)c1ccc(-c2ccc(CNCC(O)c3ccccc3)o2)cc1 (configuration not stated)	-5	-4	12	-3	-3	11
Cc1ccc(SCCC(=O)N2CCOCC2)cc1	-3	47	0	2	2	51*
O=C(COC(=O)CSCC(=O)N1CCCCC1)Nc1ccc(Cl)cc1	-21	-5	20	-3	-3	0
O=C(Nc1nc2c(s1)CCCC2)Oc1ccccc1	-5	0	8	2	2	-14
c1ccc(-n2ncc3c(NC4CCCCCC4)ncnc32)cc1	-4	91*	-9	1	8	77*
O=C(Nc1cccc(Cl)c1)N1CCN(Cc2ccccc2)CC1	-10	85*	-5	0	8	73*
Cc1nc(-c2c(-c3ccc(O)cc3O)noc2C(F)(F)F)cs1	-16	8	-18	74*	-1	-32
CC(C)[C@@H]1NC(=O)[C@H](CCCCN)NC(=O)[C@@H](Cc2c[nH]c3ccccc23)NC(=O)[C@H](Cc2ccc(O)cc2)NC(=O)[C@H](C)N(C)C(=O)[C@H](Cc2ccccc2)NC1=O	x	x	x	-3	x	x
COc1ccc(-c2ccc(N)[n+](CCCC(=O)O)n2)cc1	x	x	x	2	x	x
O=C1N=C(O)CN1/N=C/c1ccc(-c2ccc([N+](=O)[O-])cc2)o1	x	x	x	1	x	x
COc1ccc(-n2ncc3c(NCCCN4CCOCC4)ncnc32)cc1	-5	53*	-4	-6	-2	26
CN(c1ccccc1)c1nc2ccsc2c(=O)s1	0	50*	6	-3	x	32
Cc1c(NC(=O)NCCN2C(=O)C3C4C=CC(C4)C3C2=O)c(=O)n(-c2ccccc2)n1C (configuration not stated)	-5	-28	-6	-1	-3	32
O=C(Nc1ccc(-c2cn3ccsc3n2)cc1)C1CC1	-4	61*	12	-2	-7	8
COc1ccc(-n2ncc3c(NCc4ccco4)ncnc32)cc1	9	69*	-7	-3	11	62*
Cc1cc2nnc(SCC(=O)NCc3ccco3)n2c2ccccc12	-16	19	13	-3	2	45
COc1cc(C)nc(NS(=O)(=O)c2ccc(C)cc2)n1	5	0	-3	-6	3	-8
O=C(Nc1ccc(S(=O)(=O)N2CCCCCC2)cc1)c1ccc(Br)o1	-8	13	9	-2	11	50*
c1ccc(Cc2nnc(-c3ccccc3)o2)cc1	-17	45	-5	-4	-2	50*
Cc1ccccc1-c1nnc(SCc2ccccc2F)o1	-25	90*	-2	-1	1	75*
